Laboratory results taken from PMC3663483 (Nature, 2012).

Experiments:
GFP-labelled PC3 cells = experiment: Real-time imaging of cell migration; type: cell-based, human; details: starting at 6 h of treatment
Summary of the method: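 GFP-labelled PC3 cells were plated on poly-D-lysine-coated chamber slides and left to adhere for 24 h. Wells were then scratch-wounded. Wide-field fluorescence time-lapse was run under CO2 and temperature control, with DIC and GFP frames every 2 min. Cell centroids were tracked manually to give xy paths, velocity and distance. Analysis covered hours 3–4 and 6–7 of treatment, with 34 cells per condition and ANOVA.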

[1] = system: 4EBP1 and p70S6K1/2 phosphorylation; experiment: Preclinical trial in Pten L/L mice: mTOR effector phosphorylation; type: in vivo, mouse; details: INK128 1 mg/kg or RAD001 10 mg/kg daily gavage
Summary of the method: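 Nine- and twelve-month-old PtenL/L mice were dosed daily by oral gavage, with vehicle 5% […], 15% NMP, 80% water. Whole prostates were removed, microdissected, frozen in liquid nitrogen and pulverised. Protein lysates were immunoblotted with antibodies to phospho-4EBP1 T37/46, 4EBP1, phospho-p70S6K T389, phospho-rpS6 S240/244 and rpS6.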

[2] = system: Pten^L/L prostate cancer mouse model; type: in vivo; details: Pten L/L mice; for apoptosis in prostate / cell proliferation in prostate: INK128 1 mg/kg or RAD001 10 mg/kg daily gavage
Summary of the method: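 PtenL/L mice aged nine or twelve months were given daily oral gavage; vehicle was 5% polyvinylpropyline, 15% NMP, 80% water. Body weight was taken every 3 days for toxicity. In the 28-day study, prostates were MRI-imaged at 14 T on days 0 and 28. Prostates and lymph nodes were formalin-fixed and cut as 5 μm paraffin sections. Nodes were stained for CK8 and androgen receptor, and metastasis areas were measured.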

[3] = system: multiple cancer cell lines; experiment: Apoptosis analysis; type: cell-based, human
Summary of the method: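 LNCaP and A498 cells, after treatment, were labelled with Annexin V-FITC and propidium iodide per kit instructions. Annexin/PI staining was acquired by flow cytometry to score apoptotic cells.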

[4] = system: mTOR effectors 4EBP1, p70S6K1/2 and AKT; experiment: Western blot of downstream mTOR effectors in PC3 cells; type: cell-based, human; details: PP242 2.5 μM, rapamycin 50 nM, 3-h treatment
[5] = system: PC3 human prostate cancer cells; experiment: Ribosome profiling of PC3 cells; type: cell-based; details: 3 h, rapamycin 50 nM
[6] = system: Jurkat lymphoid cell line; details: cited from earlier work

Row | Structure (SMILES) | cancer cell migration (GFP-labelled PC3 cells) | 4EBP1 and p70S6K1/2 phosphorylation [1] | decrease in prostatic intraepithelial neoplasia (PIN) lesions ([2]; INK128 1 mg/kg daily gavage) [%] | prostate cancer volume ([2]; INK128 1 mg/kg daily gavage, MRI day 0 and day 28) | apoptosis in prostate [2] | cell proliferation in prostate [2] | programmed cell death [3] | regression of PIN lesions ([2]; RAD001 10 mg/kg daily gavage) | activity of downstream mTOR effectors 4EBP1, p70S6K1/2 and AKT [4] | effect on gene expression by ribosome profiling [5] | sensitivity to rapamycin treatment [6]
1 | CC(C)n1nc(-c2ccc3oc(N)nc3c2)c2c(N)ncnc21 [INK128] | inhibits cancer cell migration | completely restored to wild-type levels | 50 | marked reduction | tenfold increase | decreased proliferation | induced programmed cell death | – | – | – | –
2 | CO[C@H]1C[C@@H]2CC[C@@H](C)[C@@](O)(O2)C(=O)C(=O)N2CCCC[C@H]2C(=O)O[C@H]([C@H](C)C[C@@H]2CC[C@@H](OCCO)[C@H](OC)C2)CC(=O)[C@H](C)/C=C(\C)[C@@H](O)[C@@H](OC)C(=O)[C@H](C)C[C@H](C)/C=C/C=C/C=C/1C [RAD001] | – | only decreased p70S6K1/2 phosphorylation levels | – | – | no significant effect | limited decrease | – | only partial regression | – | – | –
3 | CO[C@H]1C[C@@H]2CC[C@@H](C)[C@@](O)(O2)C(=O)C(=O)N2CCCC[C@H]2C(=O)O[C@H]([C@H](C)C[C@@H]2CC[C@@H](O)[C@H](OC)C2)CC(=O)[C@H](C)/C=C(\C)[C@@H](O)[C@@H](OC)C(=O)[C@H](C)C[C@H](C)/C=C/C=C/C=C/1C [rapamycin] | – | – | – | – | – | – | – | – | only blocks p70S6K1/2 activity | did not markedly affect gene expression | particularly sensitive
